# Measured values published in ChEMBL document CHEMBL3763093, “The molecular structure of thio-ether fatty acids influences PPAR-dependent regulation of lipid metabolism” (Bioorg Med Chem, 2016).
# Calls of active or inactive are those of the source. The calls are words filed in the database; no cut-off is given here.
# Legend:
# [1] = Effect on fatty acid composition in human myotubes assessed as intracellular TTA level at 10 uM after 96 hrs; type: functional
# In short: (§1)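 Differentiated human myotubes (7 days) treated 96 h with 10 or 30 μM compound or DMSO 0.1% (two controls). Cells washed, harvested, lipids extracted and methylated (methanol, sulfuric acid, 90 °C, 1 h); FA methyl esters quantified by GC with C21:0 internal standard, peaks confirmed by standards and GC/MS; values as mol % of intracellular fatty acids.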
# [2] = Effect on fatty acid composition in human myotubes assessed as intracellular dTTA level at 10 uM after 96 hrs; type: functional; in short: as §1
# [3] = Effect on fatty acid composition in human myotubes assessed as intracellular SFA level at 10 uM after 96 hrs (Rvb= 36.16%); type: functional; in short: as §1
# [4] = Effect on fatty acid composition in human myotubes assessed as intracellular MUFA level at 10 uM after 96 hrs (Rvb= 41.04%); type: functional; in short: as §1
# [5] = Effect on fatty acid composition in human myotubes assessed as intracellular PUFA n-3 level at 10 uM after 96 hrs (Rvb= 7.47%); type: functional; in short: as §1
# [6] = Effect on fatty acid composition in human myotubes assessed as intracellular PUFA n-6 level at 10 uM after 96 hrs (Rvb= 13.41%); type: functional; in short: as §1
# [7] = Effect on fatty acid composition in human myotubes assessed as intracellular PUFA n-9 level at 10 uM after 96 hrs (Rvb= 1.78%); type: functional; in short: as §1
# [8] = Effect on fatty acid composition in human myotubes assessed as intracellular TTA level at 30 uM after 96 hrs; type: functional; in short: as §1
# [9] = Effect on fatty acid composition in human myotubes assessed as intracellular dTTA level at 30 uM after 96 hrs; type: functional; in short: as §1
# [10] = Effect on fatty acid composition in human myotubes assessed as intracellular SFA level at 30 uM after 96 hrs (Rvb= 36.16%); type: functional; in short: as §1
# [11] = Effect on fatty acid composition in human myotubes assessed as intracellular MUFA level at 30 uM after 96 hrs (Rvb= 41.04%); type: functional; in short: as §1
# [12] = Effect on fatty acid composition in human myotubes assessed as intracellular PUFA n-3 level at 30 uM after 96 hrs (Rvb= […]); type: functional; in short: as §1
# [13] = Effect on fatty acid composition in human myotubes assessed as intracellular PUFA n-6 level at 30 uM after 96 hrs (Rvb= 13.41%); type: functional; in short: as §1
# [14] = Effect on fatty acid composition in human myotubes assessed as intracellular PUFA n-9 level at 30 uM after 96 hrs (Rvb= 1.78%); type: functional; in short: as §1
# [15] = Effect on fatty acid composition in human myotubes assessed as change in intracellular SFA level at 10 uM after 96 hrs relative to DMSO control; type: functional; in short: as §1
# [16] = Effect on fatty acid composition in human myotubes assessed as change in intracellular SFA level at 30 uM after 96 hrs relative to DMSO control; type: functional; in short: as §1
# [17] = Effect on fatty acid composition in human myotubes assessed as change in intracellular MUFA level at 10 uM after 96 hrs relative to DMSO control; type: functional; in short: as §1
# [18] = Effect on fatty acid composition in human myotubes assessed as change in intracellular MUFA level at 30 uM after 96 hrs relative to DMSO control; type: functional; in short: as §1
# [19] = organism: Homo sapiens; test: Induction of fatty acid oxidation in human myotubes using [14C]oleic acid as substrate preincubated for 96 hrs followed by substrate addition incubated for 4 hrs by liquid scintillation analysis; type: functional
# In short: (§2)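 Myotubes differentiated 7 days were pretreated 96 h with 10 or 30 μM compound, 10 nM GW501516 or DMSO 0.1%, then given [1-14C]oleic acid (0.5 μCi/mL, 100 μM) in DPBS with HEPES 10 mM and L-carnitine 1 mM, 4 h at 37 °C. Trapped CO2 and cell-associated label counted by scintillation; uptake = CO2 + CA; Bradford protein; % of DMSO basal; n = 8–15.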
# [20] = organism: Homo sapiens; test: Effect on intracellular [14C]oleic acid uptake in human myotubes at 10 to 30 uM preincubated for 96 hrs followed by substrate addition incubated for 4 hrs by liquid scintillation analysis; type: functional, cell-based; in short: as §2
# [21] = Effect on protein level in human myotubes at 10 to 30 uM; type: ADME
# [22] = Effect on total fatty acid level in human myotubes assessed as per mg of protein at 10 to 30 uM; type: ADME
# [23] = Effect on fatty acid composition in human myotubes assessed as intracellular SFA level at 10 uM after 96 hrs (Rvb= 31.41%); type: functional; in short: as §1
# [24] = Effect on fatty acid composition in human myotubes assessed as intracellular MUFA level at 10 uM after 96 hrs (Rvb= 49.95%); type: functional; in short: as §1
# [25] = Effect on fatty acid composition in human myotubes assessed as intracellular PUFA n-3 level at 10 uM after 96 hrs (Rvb= 5.16%); type: functional; in short: as §1
# [26] = Effect on fatty acid composition in human myotubes assessed as intracellular PUFA n-6 level at 10 uM after 96 hrs (Rvb= 11.46%); type: functional; in short: as §1
# [27] = Effect on fatty acid composition in human myotubes assessed as intracellular PUFA n-9 level at 10 uM after 96 hrs (Rvb= 1.89%); type: functional; in short: as §1
# [28] = Effect on fatty acid composition in human myotubes assessed as intracellular SFA level at 30 uM after 96 hrs (Rvb= 31.41%); type: functional; in short: as §1
# [29] = Effect on fatty acid composition in human myotubes assessed as intracellular MUFA level at 30 uM after 96 hrs (Rvb= 49.95%); type: functional; in short: as §1
# [30] = Effect on fatty acid composition in human myotubes assessed as intracellular PUFA n-3 level at 30 uM after 96 hrs (Rvb= 5.16%); type: functional; in short: as §1
# [31] = Effect on fatty acid composition in human myotubes assessed as intracellular PUFA n-6 level at 30 uM after 96 hrs (Rvb= 11.46%); type: functional; in short: as §1
# [32] = Effect on fatty acid composition in human myotubes assessed as intracellular PUFA n-9 level at 30 uM after 96 hrs (Rvb= 1.89%); type: functional; in short: as §1
# [33] = target: T1, Peroxisome proliferator-activated receptor (Homo sapiens) (UniProt P37231+Q07869+Q03181); test: Agonist activity at PPAR in human myotubes assessed as ANGPTL4 mRNA expression at 30 uM after 96 hrs by qPCR analysis relative to control
# In short: (§3)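 Myotubes from satellite cells of abdominal muscle biopsies of healthy donors, differentiated 7 days, then exposed 96 h to test lipids (30 μM) vs DMSO 0.1%. Total RNA isolated (RIN ≥7), reverse transcribed, real-time PCR with gene-specific primers; expression expressed relative to DMSO control.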
# [34] = target: T1, Peroxisome proliferator-activated receptor (Homo sapiens); test: Agonist activity at PPAR in human myotubes assessed as FABP3 mRNA expression at 30 uM after 96 hrs by qPCR analysis relative to control; in short: as §3
# [35] = target: T1, Peroxisome proliferator-activated receptor (Homo sapiens); test: Agonist activity at PPAR in human myotubes assessed as CD36 mRNA expression at 30 uM after 96 hrs by qPCR analysis relative to control; in short: as §3
# [36] = target: T1, Peroxisome proliferator-activated receptor (Homo sapiens); test: Agonist activity at PPAR in human myotubes assessed as CPT1A mRNA expression at 30 uM after 96 hrs by qPCR analysis relative to control; in short: as §3
Compound,Activity [1] [mol%],Activity [2] [mol%],Activity [3] [mol%],Activity [4] [mol%],Activity [5] [mol%],Activity [6] [mol%],Activity [7] [mol%],Activity [8] [mol%],Activity [9] [mol%],Activity [10] [mol%],Activity [11] [mol%],Activity [12] [mol%],Activity [13] [mol%],Activity [15] [%],Activity [16] [%],Activity [17] [%],Activity [18] [%],Activity [20],Activity [21],Activity [22],further results
CCCCCCCCCCCCCCSCC(=O)OC[C@@H](O)COP(=O)([O-])OCC[N+](C)(C)C,7.99,0.76,30.15,37.12,7.68,13.96,2.21,19.51,0.91,23.57,33.15,7.56,13.2,-16.3,-34.6,-9.6,-19.3,inactive,Non-toxic,Non-toxic,Activity [14]: 1.97 mol%; Activity [19]: Dose-dependent effect
CCCCCC/C=C\CCCCCCSCC(=O)OC[C@H](COP(=O)([O-])OCC[N+](C)(C)C)OC(=O)CSCCCCCC/C=C\CCCCCC,0.01,1.87,–,–,–,–,–,0.4,6.08,–,–,–,–,2.7,4.5,-3.6,-13.1,inactive,Non-toxic,Non-toxic,Activity [23]: 32.26 mol%; Activity [24]: 48.17 mol%; Activity [25]: 4.74 mol%; Activity [26]: 11.29 mol%; Activity [27]: 1.53 mol%; Activity [28]: 32.82 mol%; Activity [29]: 43.41 mol%; Activity [30]: 4.63 mol%; Activity [31]: 11.45 mol%; Activity [32]: 1.42 mol%; Activity [33]: Active; Activity [34]: Active; Activity [35]: Active; Activity [36]: Active
CCCCCCCCCCCCCCSCC(=O)OC[C@@H](O)CO,7.17,0.49,29.36,38.46,8.42,14.15,1.81,20.04,0.91,22.3,33.11,8.21,13.63,-18.5,-38.1,-6.4,-19.4,inactive,Non-toxic,Non-toxic,Activity [14]: 1.68 mol%; Activity [19]: Dose-dependent effect; Activity [33]: Active; Activity [34]: Active; Activity [35]: Active; Activity [36]: Active
